Data on 16 molecules can be found in PubChem BioAssay.

A short description of assay [1]: Her2 expression decrease, cell viability multiplex – SKBR3 breast tumor cells, AlphaScreen, ATP viability, primary screen (AID 461;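 active = Her2 level under about 52% in both replicate screens, with viability over 70% of control, limit read from the data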;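 for Her2 level: lower value means less Her2 protein in the cells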;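 for viability: percent of carrier control wells set as 100% viability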). The settings on record: SKBR3 Her2 protein level, 18-24 h, measured here: SKBR3 viability, ATP luminescence, at 10 µM. A general note: Alpha assays give light when donor and acceptor beads are brought close together.
For assay [2], the target named is Receptor tyrosine-protein kinase erbB-2 (Homo sapiens) (UniProt P04626). The description is as above. The following applies: 18-24 h, at 10 µM, stronger effect = lower value.
A short description of assay [3]: reduced viability of SK-BR-3 breast cancer cells – cell-based, 24 h, human, pilot screen (AID 572;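 active = viability at or below 10% of carrier control in both of two separate runs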;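 note: compound exposure lasted between 18 and 24 h rather than exactly 24 h; 100% = carrier-treated control wells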). The following applies: SK-BR-3 viability, CellTiter-Glo luminescence, at 10 µM, stronger effect = lower value.
A short description of assay [4]: HUVEC growth inhibition – cell-based, human, primary screen (AID 575;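 active = viability at or below 30% in both replicate assays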;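 note: 100% = median of untreated cell wells with 0.1% DMSO on each plate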). The settings on record: HUVEC proliferation, CellTiter-Glo luminescence, 72 h; at 10 µM; stronger effect = lower value. A digest of the protocol: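 Test system: primary human umbilical vein endothelial cells. Quantity: 1250 cells/well. Compound: single 10 µM dose, 0.1% DMSO, from 5x medium stock. Timing: 72 h treatment at 37 °C. Detection: ATP-based CellTiter-Glo luminescent read. Benchmarks: vehicle and MePR control wells. Format: 384-well plates coated with collagen.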
Background: ATP-based viability assays read luminescence as a measure of living cells.

Assay [5] can be described thus: H69AR cell proliferation blockers – human, duplicate replicates, primary screen (AID 580).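 Note: 100% = mean luminescence of untreated wells and 0% = no signal.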 The settings on record: H69AR lung tumor cells viability, ATP luminescence, 72 h; at 10 µM; stronger effect = lower value.
The nature of assay [6]: MRP1 drug-resistance reversers in H69AR cells – cell-based, doxorubicin co-treatment, pilot screen (AID 601;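 active = viability loss from added drug above about 55%, and viability with drug at most 40%, in both replicates, limit read from the data, passing the limit was not always enough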). The following applies: CellTiter-Glo, 72 h, at 10 µM; for differential viability (reversal): stronger effect = higher value.
Assay [7] in a line: yeast transport mutant growth inhibition pilot in 384-well plates, post-Golgi transport modulator project (AID 636; in the data active = inhibition above about 31%). The settings on record: absorbance 615 nm, about 18 h, stronger effect = higher value.
Assay [8] is described as follows: growth suppression of yeast trafficking mutant, preliminary HTS, modulators of trafficking downstream of Golgi apparatus project, 1536-format plate, OD 615 nm (AID 637; in the data active = inhibition above about 30%). The following applies: yeast transport mutant growth, absorbance 615 nm, 18 h; stronger effect = higher value.
Where [9] appears, read: H69AR cells + 2 uM doxorubicin, measured here: viability with 2 uM doxorubicin, stronger effect = lower value.
Where [10] appears, read: H69AR cells, compound alone cytotoxicity.

Activity calls are given as the source filed them.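 Rule for the calls, unless noted: active = viability at or under a set limit in both replicates, limit being median viability minus 3 SD (cut at about 48% in these data, passing the limit was not always enough); inconclusive = at or under the limit in just one replicate; inactive = at or above the limit in both replicates.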

Chain of Receptor tyrosine-protein kinase erbB-2 (Homo sapiens) (P04626 whole entry, looked up): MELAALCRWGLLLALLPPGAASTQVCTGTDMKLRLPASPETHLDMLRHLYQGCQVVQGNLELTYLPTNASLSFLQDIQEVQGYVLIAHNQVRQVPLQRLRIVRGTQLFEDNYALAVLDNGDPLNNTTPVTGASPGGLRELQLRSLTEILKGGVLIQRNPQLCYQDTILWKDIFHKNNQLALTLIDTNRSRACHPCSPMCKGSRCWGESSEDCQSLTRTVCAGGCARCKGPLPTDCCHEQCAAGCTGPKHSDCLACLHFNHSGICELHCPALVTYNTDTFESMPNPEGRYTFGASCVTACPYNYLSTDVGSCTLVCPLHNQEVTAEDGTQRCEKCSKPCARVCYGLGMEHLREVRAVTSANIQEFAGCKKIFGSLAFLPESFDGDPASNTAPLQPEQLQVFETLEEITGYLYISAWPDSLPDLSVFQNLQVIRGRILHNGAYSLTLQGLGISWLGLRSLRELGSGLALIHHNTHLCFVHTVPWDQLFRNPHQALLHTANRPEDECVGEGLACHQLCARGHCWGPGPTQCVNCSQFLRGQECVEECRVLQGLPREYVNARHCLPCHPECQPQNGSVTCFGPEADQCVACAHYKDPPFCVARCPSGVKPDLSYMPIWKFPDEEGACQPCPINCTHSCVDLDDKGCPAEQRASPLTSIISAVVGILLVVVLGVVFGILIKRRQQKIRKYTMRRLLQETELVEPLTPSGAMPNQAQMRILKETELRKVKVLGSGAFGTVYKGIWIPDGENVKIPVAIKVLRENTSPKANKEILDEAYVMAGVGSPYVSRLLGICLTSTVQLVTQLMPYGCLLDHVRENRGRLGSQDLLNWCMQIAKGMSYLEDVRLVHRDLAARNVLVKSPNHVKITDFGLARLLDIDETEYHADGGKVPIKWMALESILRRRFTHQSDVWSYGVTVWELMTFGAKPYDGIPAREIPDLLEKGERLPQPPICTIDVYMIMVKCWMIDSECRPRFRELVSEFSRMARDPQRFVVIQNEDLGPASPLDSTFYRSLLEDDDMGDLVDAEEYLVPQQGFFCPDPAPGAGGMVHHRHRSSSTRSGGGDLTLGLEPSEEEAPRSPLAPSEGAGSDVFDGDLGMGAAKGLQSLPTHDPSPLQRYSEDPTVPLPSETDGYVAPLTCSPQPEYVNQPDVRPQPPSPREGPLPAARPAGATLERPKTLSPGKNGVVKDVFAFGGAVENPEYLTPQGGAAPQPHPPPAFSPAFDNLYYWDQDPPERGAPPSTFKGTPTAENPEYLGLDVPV

What is called viability is a read-out of living cells in per cent, often relative to untreated cells. The inhibition is the drop in the measured response relative to a control, in per cent. With `COc1ccc(Br)cc1CNC(=O)C1CCCN(S(C)(=O)=O)C1` (stereo not given), the viability in assay [1] was 78%; in assay [3], 78% (inactive); in assay [4] it was 94.7% (inactive); in assay [5], 88.4% (inactive); in assay [6] (setting [9]), 82.2%; in assay [6] (setting [10]) it was 88.4%. Further, the Her2 level in assay [2] was 104% (inactive). In assay [6] (H69AR cells + 2 uM doxorubicin), the differential viability (reversal) was 6.26% (inactive). Besides, the inhibition in assay [7] was 0.9% (inactive); in assay [8], 10.2% (inactive).
On to `COCCSc1nnc(NC(=O)Cc2ccccc2OC)s1`, for which the viability in assay [1] was 106%; in assay [3], 106% (inactive); in assay [4], 91% (inactive); in assay [5], 98.9% (inactive); in assay [6] (setting [9]) it was 91%; in assay [6] (setting [10]), 98.9%. Besides, the Her2 level in assay [2] was 76% (inactive). The differential viability (reversal) in assay [6] (H69AR cells + 2 uM doxorubicin) was 7.86% (inactive). In addition, the figures for the inhibition in assay [7] and in assay [8] were -5.39% (inactive) and -1.67% (inactive), respectively.
`C=CCOC(=O)CCC(=O)Nc1cc(OC)nc(OC)n1`: the viability is 112% in assay [1]; 112% (inactive) in assay [3]; 92.1% (inactive) in assay [4]; 90.8% (inactive) in assay [5]; 90.1% in assay [6] (setting [9]); 90.8% in assay [6] (setting [10]). For the same molecule, in assay [2], the Her2 level was 112% (inactive). Moreover, in assay [6] (H69AR cells + 2 uM doxorubicin), the differential viability (reversal) is 0.705% (inactive). The inhibition was -3.07% (inactive) in assay [7] and 8.73% (inactive) in assay [8].
As to `Cc1ccc(-n2c(=O)c3sccc3n(CC(=O)NCc3ccco3)c2=O)cc1`, the viability is 107% in assay [1]; 107% (inactive) in assay [3]; 96.5% (inactive) in assay [4]; 99% (inactive) in assay [5]; 91.4% in assay [6] (setting [9]); 99% in assay [6] (setting [10]). Besides, the Her2 level in assay [2] is 102% (inactive). Also, the differential viability (reversal) in assay [6] (H69AR cells + 2 uM doxorubicin) was 7.63% (inactive). In addition, the inhibition is -5.53% (inactive) in assay [7] and -2.91% (inactive) in assay [8].
For `COc1ccc(CCNC(=O)CSc2nncn2N)cc1OC`, the viability in assay [1] was 93.5%; in assay [3] it was 93.5% (inactive); in assay [4], 109% (inactive); in assay [5], 96.4% (inactive); in assay [6] (setting [9]), 88.4%; in assay [6] (setting [10]) it was 96.4%. Also, the Her2 level in assay [2] was 80.5% (inactive). Moreover, the differential viability (reversal) in assay [6] (H69AR cells + 2 uM doxorubicin) was 8% (inactive). Further, the inhibition was -2.11% (inactive) in assay [7] and -3.5% (inactive) in assay [8].
With `COCCn1c(SCC(=O)c2ccccc2)nc2c(c1=O)SC(C)C2` (stereo not given), the viability in assay [1] was 108%; in assay [3], 108% (inactive); in assay [4], 98.9% (inactive); in assay [5] it was 79.7% (inactive); in assay [6] (setting [9]) it was 52.1%; in assay [6] (setting [10]), 79.7%. Besides, the Her2 level in assay [2] is 106% (inactive). In addition, the differential viability (reversal) in assay [6] (H69AR cells + 2 uM doxorubicin) was 27.6% (inactive). For the same molecule, the inhibition was -5.2% (inactive) in assay [7] and 3.44% (inactive) in assay [8].
As for `Cc1nc(SCc2ccc(Br)cc2)[nH]c(=O)c1C`, the viability in assay [1] is 83.5%; in assay [3], 83.5% (inactive); in assay [4], 60.7% (inactive); in assay [5], 92.1% (inactive); in assay [6] (setting [9]) it was 82.4%; in assay [6] (setting [10]), 92.1%. The Her2 level in assay [2] was 85.5% (inactive). For the same molecule, the differential viability (reversal) in assay [6] (H69AR cells + 2 uM doxorubicin) was 9.71% (inactive). The inhibition in assay [7] was -5.14% (inactive); in assay [8], 0.82% (inactive).
`CCOc1ccc2nc(SCC(=O)N3CCCCCC3)c(C#N)cc2c1`: the viability in assay [1] is 95%; in assay [3] it was 95% (inactive); in assay [4] it was 87.5% (inactive); in assay [5], 86.2% (inactive); in assay [6] (setting [9]), 89.4%; in assay [6] (setting [10]), 86.2%. Also, the Her2 level in assay [2] was 82.5% (inactive). Further, the differential viability (reversal) in assay [6] (H69AR cells + 2 uM doxorubicin) is -3.21% (inactive). For the same molecule, the values for the inhibition in assay [7] and in assay [8] were -5.87% (inactive) and 3.28% (inactive), respectively.
For the molecule `CCCn1cc(SCC(=O)NCc2ccco2)c2ccccc21`, the viability in assay [1] is 98.5%; in assay [3], 98.5% (inactive); in assay [4] it was 92.3% (inactive); in assay [5], 94% (inactive); in assay [6] (setting [9]), 78.6%; in assay [6] (setting [10]), 94%. Further, the Her2 level in assay [2] was 90% (inactive). The differential viability (reversal) in assay [6] (H69AR cells + 2 uM doxorubicin) was 15.4% (inactive). Moreover, the inhibition was -5.47% (inactive) in assay [7] and 0.48% (inactive) in assay [8].
With `COc1ccc(NC(=O)c2cc(C)on2)cc1OC`, the viability in assay [1] was 110%; in assay [3], 110% (inactive); in assay [4], 104% (inactive); in assay [5], 96.7% (inactive); in assay [6] (setting [9]), 88.6%; in assay [6] (setting [10]) it was 96.7%. In addition, the Her2 level in assay [2] was 93% (inactive). Further, the differential viability (reversal) in assay [6] (H69AR cells + 2 uM doxorubicin) is 8.07% (inactive). Further, the values for the inhibition in assay [7] and in assay [8] were -5.87% (inactive) and 3.28% (inactive), respectively.
Turning to `c1ccc(-c2cc3c(nn2)CCc2nonc2-3)cc1`, the viability was 98.5% in assay [1]; 98.5% (inactive) in assay [3]; 117% (inactive) in assay [4]; 97.8% (inactive) in assay [5]; 108% in assay [6] (setting [9]); 97.8% in assay [6] (setting [10]). The Her2 level in assay [2] was 102% (inactive). Besides, the differential viability (reversal) in assay [6] (H69AR cells + 2 uM doxorubicin) is -9.73% (inactive). In addition, the figures for the inhibition in assay [7] and in assay [8] were 0% (inactive) and 4.26% (inactive), respectively.
Take `Cn1c(=N)n(CC(=O)O)c2ccccc21`: the viability in assay [1] is 108%; in assay [3], 108% (inactive); in assay [4] it was 91.5% (inactive); in assay [5], 96.2% (inactive); in assay [6] (setting [9]), 89.4%; in assay [6] (setting [10]) it was 96.2%. In addition, in assay [2], the Her2 level was 100% (inactive). Moreover, the differential viability (reversal) in assay [6] (H69AR cells + 2 uM doxorubicin) is 6.81% (inactive). In addition, the inhibition in assay [7] is -5.97% (inactive); in assay [8], -5.4% (inactive).
Consider `COc1ccc(-n2c(SCCC(=O)O)nnc2-c2ccncc2)cc1`, for which the viability in assay [1] is 96%; in assay [3], 96% (inactive); in assay [4], 97% (inactive); in assay [5], 96.7% (inactive); in assay [6] (setting [9]), 96.1%; in assay [6] (setting [10]), 96.7%. Besides, in assay [2], the Her2 level is 96% (inactive). For the same molecule, the differential viability (reversal) in assay [6] (H69AR cells + 2 uM doxorubicin) is 0.675% (inactive). Moreover, the inhibition was -3.42% (inactive) in assay [7] and 0.32% (inactive) in assay [8].
As to `Cc1cc(NC(=O)c2cc3ccccc3o2)cc(C)c1OCC(=O)N1CCOCC1`, the viability in assay [1] is 92.5%; in assay [3], 92.5% (inactive); in assay [4], 90.6% (inactive); in assay [5] it was 90.3% (inactive); in assay [6] (setting [9]), 89.5%; in assay [6] (setting [10]), 90.3%. Moreover, the Her2 level in assay [2] was 102% (inactive). Also, the differential viability (reversal) in assay [6] (H69AR cells + 2 uM doxorubicin) is 0.745% (inactive). Further, the inhibition is -6.89% (inactive) in assay [7] and -1.8% (inactive) in assay [8].
As for `CCc1cccc(NC(=O)C2CCCN(S(=O)(=O)c3c(C)[nH]c(=O)[nH]c3=O)C2)c1` (stereo not given), the viability in assay [1] was 89.5%; in assay [3], 89.5% (inactive); in assay [4], 97% (inactive); in assay [5] it was 95% (inactive); in assay [6] (setting [9]) it was 88.2%; in assay [6] (setting [10]), 95%. Also, in assay [2], the Her2 level was 82% (inactive). Besides, in assay [6] (H69AR cells + 2 uM doxorubicin), the differential viability (reversal) is 6.79% (inactive). Besides, the inhibition in assay [7] is -2.89% (inactive); in assay [8] it was -3.83% (inactive).
`Nc1nnn(Cc2ccccc2)n1`: the viability in assay [1] is 93.5%; in assay [3], 93.5% (inactive); in assay [4] it was 100% (inactive); in assay [5] it was 119% (inactive); in assay [6] (setting [9]) it was 97.3%; in assay [6] (setting [10]), 119%. Besides, the Her2 level in assay [2] is 92% (inactive). The differential viability (reversal) in assay [6] (H69AR cells + 2 uM doxorubicin) is 22.1% (inactive). Also, the inhibition is -5.21% (inactive) in assay [7] and -6.98% (inactive) in assay [8].
